An excerpt weighted towards active compounds, which were near 2.4% of everything screened.
GSIS activator = GLuc luminescence reporter in INS-1E cells, primary screen for activators of glucose-dependent secretion of insulin. INS-1E GLuc reporter insulin secretion, 2-3 h. activation, % at 16.6 µM. hit rate 0.61% among 370,000. AID 743287;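 active means lowest replicate activation of at least 40%, so every replicate reaches that level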;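 further: 0% = median of neutral control wells and 100% = median of IBMX positive control wells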
dFosB act-1 = activators of mouse delta FosB homodimer. purified delta FosB, TAMRA-CDK5 oligo fluorescence polarization; percent of positive-control signal above neutral wells. activation, % at 25 µM. AID 493131. hit rate 0.99% among 340,000. P13346;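 active means mean activation above about 17%, with every replicate also reaching it, limit read from the data, passing the limit was not always enough; inconclusive means only one of the two conditions met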
Target sequence (P13346 whole entry, looked up): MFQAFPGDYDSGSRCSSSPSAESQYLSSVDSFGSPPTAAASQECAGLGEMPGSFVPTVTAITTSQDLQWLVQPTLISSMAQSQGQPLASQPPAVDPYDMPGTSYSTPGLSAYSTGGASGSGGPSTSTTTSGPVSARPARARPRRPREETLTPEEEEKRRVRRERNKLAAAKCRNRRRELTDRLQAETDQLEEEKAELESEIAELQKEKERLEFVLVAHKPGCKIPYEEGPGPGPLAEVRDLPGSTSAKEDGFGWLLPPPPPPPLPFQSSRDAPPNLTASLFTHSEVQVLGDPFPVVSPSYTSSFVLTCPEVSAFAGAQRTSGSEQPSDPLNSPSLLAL
miR122 inh = miR-122 inhibition in Huh7 cells; Huh7 miR-122 Renilla luciferase sensor, 48 h; neutral wells = 0, positive control = 100; activation (reporter increase), % at 12.5 µM; hit rate 0.3% among 340,000; AID 602342;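 active means mean replicate activation score at least 90 and every replicate individually at or above 90; inconclusive means only one of the two criteria met; inactive means neither criterion met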;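 further: higher luciferase means less miR-122 activity so hits act as miR-122 inhibitors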
Env fusion inh = blocks HIV Env-driven cell-cell fusion. HeLa-JRFL Env/CEM21 cell fusion, luciferase. inhibition, % at 12.3 µM. hit rate 1.1% among 360,000;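 active means mean replicate inhibition score of at least 50 and every replicate individually at or above 50; inconclusive means only one of the two criteria met; inactive means mean below 50 and not all replicates reaching 50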;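 further: 0% = plate neutral controls and 100% = maraviroc near 300 nM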
Rtt109 HAT inh = inhibitors of Candida albicans Rtt109/Vps75 histone acetyltransferase; inhibition, % at 34.9 µM; AID 540336; hit rate 0.16% among 330,000; Q5AAJ8; purified Rtt109/Vps75, ThioGlo CoA-SH fluorescence, 4 h;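 active means inhibition of at least 50% in every replicate; inconclusive means best replicate reaches 50% inhibition but some replicates fall short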
Target sequence (Q5AAJ8 whole entry, looked up): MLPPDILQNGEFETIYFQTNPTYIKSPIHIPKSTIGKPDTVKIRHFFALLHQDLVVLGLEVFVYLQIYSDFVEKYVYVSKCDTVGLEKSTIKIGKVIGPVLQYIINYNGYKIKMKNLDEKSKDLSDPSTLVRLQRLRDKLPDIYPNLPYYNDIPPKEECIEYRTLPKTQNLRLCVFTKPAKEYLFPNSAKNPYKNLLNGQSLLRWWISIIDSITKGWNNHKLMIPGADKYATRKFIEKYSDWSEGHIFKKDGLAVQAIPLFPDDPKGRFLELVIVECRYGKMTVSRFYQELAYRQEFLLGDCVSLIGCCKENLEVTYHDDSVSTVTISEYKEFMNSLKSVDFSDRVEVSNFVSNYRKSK
Cneo AK release = causes C. neoformans cell lysis. adenylate kinase release luminescence, 4 h; normalised: neutral wells 0, clomiphene wells 100. lysis activity, % at 15 µM. hit rate 0.2% among 360,000;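 active means mean lysis activity across replicates of at least 80%, whatever share of replicates individually reach that level; inactive means mean lysis activity below 80%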
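Assay system: C. neoformans cells. Amount: yeast cell density of 5 × 10^6 cells/mL. Technique: AK luminescence. Buffer or medium: YPD. Times: static 4 h at 37 °C with compound, 1 h detection. Dosing: single-point compound dose. Read-out: lysis from increased AK signal.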
dFosB act-2 = delta FosB (mouse) homodimer activation. purified delta FosB, TAMRA-CDK5 oligo fluorescence polarization; normalised: neutral wells 0, positive control 100. activation, % at 24.9 µM. shares compounds with dFosB act-1. 2,400 tested, under 10 active. AID 588690;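 active means highest replicate activation at or above 34% and every replicate reaching that threshold; inconclusive means meets only one of the two criteria; inactive means meets neither criterion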;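 further: higher polarization means more probe DNA bound by delta FosB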
Numbers without * were called inactive; i = inactive; ? = inconclusive; nt = not tested or not shown; [ ] = remark or other dose.

SMILES | GSIS activator | dFosB act-1 | miR122 inh | Env fusion inh | Rtt109 HAT inh | Cneo AK release | dFosB act-2
Cc1ccc(S(=O)(=O)Nc2ccc3c(c2)CC(=O)N([C@@H](C)CO)C[C@@H](C)[C@H](CN(C)Cc2ccc(C(=O)O)cc2)O3)cc1 | 4.6 | nt | nt | nt | nt | nt | nt
O=C(Nc1ccc(F)cc1)N1CC(=O)N2[C@H](CO)[C@H](c3ccc(C#Cc4ccc(F)cc4)cc3)[C@@H]2C1 | -0.3 | nt | nt | nt | nt | nt | nt
COc1ccc(NC(=O)Nc2ccc3c(c2)C(=O)N([C@H](C)CO)C[C@H](C)[C@H](CN(C)C(=O)CCC(F)(F)F)OCCCC[C@@H](C)O3)cc1 | 6.8 | nt | 3.1[16.7 µM] | -4.9[16.7 µM] | nt | -0.5 | nt
CC(C)(C)OC(=O)N[C@@H](Cc1ccccc1)c1nnc(SCC(=O)c2ccc(Cl)cc2)o1 | nt | 43.8* | 1.1 | -6.1 | -2.2 | nt | 6.8
CCCC#Cc1ccc2c(c1)O[C@H](CN(C)Cc1ccncc1)[C@@H](C)CN([C@@H](C)CO)S2(=O)=O | 14.5 | nt | 20.6[16.7 µM] | 31.3[16.7 µM] | nt | -11.0 | nt
COc1cccc(-c2ccc3n(c2=O)C[C@H]2[C@H](CO)[C@@H](C(=O)N(C)C)N(C(=O)C4CCC4)[C@@H]32)c1 | 17.1 | nt | -5.8[16.7 µM] | nt | nt | 8.3 | nt
CN(C)CCCNC(=S)N(Cc1cccs1)Cc1cc2cc3c(cc2[nH]c1=O)OCCO3 | -5.6 | 32.2* | -8.6 | -17.3 | -2.4 | nt | 5.2
Cc1ccc2[nH]c(=O)c(-c3nc4cc(C)ccn4c3NCc3ccco3)cc2c1 | nt | 32.3* | 4.2 | nt | 3.5 | 5.4 | -5.4
CCc1ccc(NC(=O)C(NS(=O)(=O)c2ccc3c(c2)CCN3C(C)=O)C(C)C)cc1 (configuration not stated) | 3.0 | 37.1* | -4.3 | 12.7 | 8.2 | -1.8 | 3.8
C[C@@H]1CN([C@@H](C)CO)C(=O)c2cc(C#CC(C)(C)O)cnc2O[C@@H]1CN(C)Cc1cccc(F)c1 | 45.7 | nt | 5.3[16.7 µM] | 11.3[16.7 µM] | nt | nt | nt
CN(CC(=O)Nc1ccc(Cl)c(C(F)(F)F)c1)C(=O)c1cc(=O)c2ccccc2o1 | -23.2 | 33.4* | -2.5 | nt | 1.8 | -1.2 | 0.2
COc1cc(OC)c2c(-c3ccccc3)cc(=O)oc2c1C(CCN1CCCC1)c1ccc2c(c1)OCO2 (configuration not stated) | -28.9 | 19.3* | 45.6 | -42.2 | 6.7 | 0.0 | 1.8
Cc1nn(Cc2ccc(Cl)cc2)c(C)c1NC(=O)c1cc(-c2ccc3c(c2)OCO3)on1 | nt | 57.9* | 6.2 | 29.9 | 2.4 | nt | 7.4
Cc1ccc(NC(=O)Cn2c(=O)n(CCCCC(=O)NCc3ccco3)c(=O)c3ccccc32)cc1 | nt | 30.6* | -3.6 | nt | -5.2 | -0.1 | 4.0
COc1ccccc1S(=O)(=O)N1CC[C@@H]2[C@@H](CO)Nc3ccc(-c4cccc(C#N)c4)cc3[C@@H]21 | 9.2 | nt | 6.6[16.7 µM] | nt | nt | 5.4 | nt
O=C(CCNC(=O)N1CC(=O)Nc2ccccc21)NCc1ccccc1Cl | 17.9 | nt | 7.8 | 4.5 | nt | 0.7 | nt
C[C@@H]1CN([C@H](C)CO)S(=O)(=O)c2ccc(C#CC3CCCC3)cc2O[C@H]1CN(C)Cc1cccnc1 | -7.2 | nt | 45.0[16.7 µM] | 27.2[16.7 µM] | nt | 3.1 | nt
Cc1ccc(NC(=O)c2ccc(S(=O)(=O)N3CCCCCC3)cc2)nc1 | 7.0 | -8.0 | 12.6 | -11.5 | 16.7 | -4.0 | nt
Cc1c(C(=O)NNC(=O)c2ccccc2O)oc2ccc(Br)cc12 | -3.7 | 36.8* | -1.6 | -77.4 | -5.2 | -0.5 | 0.2
C[C@@H]1CN([C@@H](C)CO)C(=O)c2cc(NC(=O)CCC(F)(F)F)ccc2O[C@@H](C)CCCCO[C@@H]1CN(C)S(=O)(=O)c1cccs1 | -1.2 | nt | 16.2[16.7 µM] | -7.4[16.7 µM] | nt | 0.2 | nt
Cc1nc(NC(=S)NC(=O)c2cncc(Br)c2)ccc1Br | 0.0 | 20.7* | -2.4 | -36.1 | -1.6 | 1.4 | 1.2
c1ccc(CNc2nc(-c3cccs3)nc3ccccc23)cc1 | 5.1 | 16.8* | nt | -18.2 | 1.4 | nt | 2.3
N#Cc1ccc(C23CC4(C2)[C@H](CN(Cc2ccc(-c5ccccc5)cc2)[C@@H]4c2ccccc2)C3c2ccc(Cl)nc2)cc1 (some centres not stated) | -0.4 | 16.8* | -3.1 | -29.1 | -1.8 | -0.6 | 4.1
O=c1c2cc(C(F)(F)F)ccc2sn1-c1ccccc1 | 8.3 | nt | 3.5 | 36.6 | nt | 4.0 | nt
N#Cc1c(SCC(=O)Nc2ccccc2)nsc1SCC(=O)Nc1ccccc1 | -4.9 | 24.7* | nt | 9.9 | -0.4 | nt | -0.3
SMILES | GSIS activator | dFosB act-1 | miR122 inh | Env fusion inh | Rtt109 HAT inh | Cneo AK release | dFosB act-2
CCc1ccc(NC(=O)CSc2nc3ncc(Br)cc3[nH]2)cc1 | 19.4 | 19.5* | -1.9 | 3.2 | -3.3 | -0.9 | 0.2
CCOc1ccc(C(=O)/C=C/Nc2ccc(S(=O)(=O)N=C(N)N)cc2)cc1 | 48.8 | 34.2* | nt | -21.3 | -9.2 | nt | 5.8
O=C(Nc1ccc(-c2nc3cccnc3s2)cc1)c1ccc(Br)o1 | nt | 35.2* | nt | -10.5 | 17.9 | -2.4 | -7.2
COCC#Cc1cnc2c(c1)C(=O)N([C@@H](C)CO)C[C@@H](C)[C@@H](CN(C)C)O2 | 17.6 | nt | -3.0[16.7 µM] | -32.6[16.7 µM] | nt | -0.7 | nt
COc1ccc2c3c(n(C)c2c1)[C@@H](CO)N(CC1CC1)CC31CN(Cc2ccc(F)cc2)C1 | -7.8 | nt | nt | nt | nt | nt | nt
O=c1cc(CSc2nnnn2-c2ccccc2)nc(Nc2ccc(F)cc2)[nH]1 | nt | 25.7* | 7.7 | -66.9 | -7.7 | -1.2 | -7.4
CN1/C(=C/C=C(C#N)C#N)C=Cc2ccccc21 | 7.4 | 29.0* | -3.3 | 5.4 | -3.4 | nt | 3.1
CN(C(=O)COC(=O)c1c2c(nc3ccccc13)/C(=C/c1cccc([N+](=O)[O-])c1)CCC2)C1CCS(=O)(=O)C1 (configuration not stated) | nt | 17.2* | 14.7 | -1.4 | -12.8 | nt | -1.9
O=C(CSc1nnc(NC(=O)c2cccc(F)c2)s1)NC1CCCC1 | -0.2 | 60.3* | -5.1 | -7.9 | -9.4 | nt | 1.2
S=C(NCc1ccc2c(c1)OCO2)Nc1ccc(-c2nc3ccccc3[nH]2)cc1 | -6.2 | 31.7* | nt | 23.5 | -15.6 | nt | -9.1
COc1cc(/C=C(\C#N)c2[nH]nc(N)c2C#N)cc(OC)c1O | nt | -10.3 | -5.4 | 10.0 | 8.3 | 0.7 | nt
Cc1ccc2nc(-c3ccc(SCC(=O)Nc4nc(C)cs4)nc3)[nH]c2c1 | -13.8 | 33.0* | 1.8 | i | -3.3 | 0.4 | 4.7
CN1/C(=C/C(=O)COC(=O)CN2C(=O)C3CC=CCC3C2=O)C(C)(C)c2ccccc21 (configuration not stated) | -21.7 | 3.9 | -4.2 | nt | 9.9 | -0.6 | nt
Cc1ccc(C)c(Cn2c3ccccc3c3cnn(CC(=O)NCc4ccccn4)c(=O)c32)c1 | 4.9 | 21.0* | 5.0 | -5.0 | -13.5 | 4.7 | 0.7
C=CCn1c(SCC(=O)N2CCCC2)nc2c([nH]c3ccccc32)c1=O | 8.9 | -6.4 | nt | 24.1 | -0.5 | 2.1 | nt
O=C(Nc1ccc(-c2noc(CCc3ccccc3)n2)cc1)c1cccnc1 | nt | -5.7 | -14.7 | nt | -4.1 | -2.6 | nt
COc1ccc2cc(C)c3nnc(SCC(=O)Nc4nc(-c5ccccc5)cs4)n3c2c1 | nt | 41.1* | 3.3 | -94.0 | -8.4 | 1.9 | 1.8
CC=Cc1ccc2n(c1=O)C[C@H]1[C@H](CO)[C@@H](C(=O)NC3CCC3)N(Cc3ccncc3)[C@@H]21 (mixture of isomers) | 4.1 | nt | nt | -12.2[16.7 µM] | nt | nt | nt

High-throughput results: PubChem BioAssay, Broad Institute
